Source: ChEMBL document CHEMBL1145864, “Synthesis and structure-activity relationship of a new series of COX-2 selective inhibitors: 1,5-diarylimidazoles” (J Med Chem, 2003)

How the values were obtained:
[1] = target: Prostaglandin G/H synthase 1 (Homo sapiens, UniProt P23219); assay type: cell-based, U-937
Rattus norvegicus [2] = experiment: In vivo anti-inflammatory activity determined by rat carrageenan paw edema method at 10 mg/kg perorally; assay type: functional; details: route oral
[3] = target: T1, Prostaglandin G/H synthase 2 (Homo sapiens) (UniProt P35354); details: Blood; at 1 µM
T1 sequence (whole entry): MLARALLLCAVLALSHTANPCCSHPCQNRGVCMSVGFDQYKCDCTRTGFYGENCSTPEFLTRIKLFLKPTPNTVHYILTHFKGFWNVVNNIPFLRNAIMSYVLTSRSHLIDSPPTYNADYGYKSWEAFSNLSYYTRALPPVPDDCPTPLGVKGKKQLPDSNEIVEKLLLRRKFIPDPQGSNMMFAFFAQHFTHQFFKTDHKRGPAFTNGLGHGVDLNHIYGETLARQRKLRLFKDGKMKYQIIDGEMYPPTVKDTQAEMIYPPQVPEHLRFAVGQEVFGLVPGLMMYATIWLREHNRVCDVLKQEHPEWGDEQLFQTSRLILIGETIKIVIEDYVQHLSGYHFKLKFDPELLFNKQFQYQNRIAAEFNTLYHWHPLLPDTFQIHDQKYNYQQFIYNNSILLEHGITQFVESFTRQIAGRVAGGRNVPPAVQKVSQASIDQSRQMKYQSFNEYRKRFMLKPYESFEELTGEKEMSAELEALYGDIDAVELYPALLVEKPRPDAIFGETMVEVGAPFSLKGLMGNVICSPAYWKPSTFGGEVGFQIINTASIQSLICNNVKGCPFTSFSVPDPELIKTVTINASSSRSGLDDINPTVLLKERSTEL

[4] = Half life of compound was determined at 1 mg/kg intravenous administration in rat; assay type: ADME, organism-based; parameters: dose 1 mg/kg, route intravenous; details: in vivo
Rattus norvegicus [5] = experiment: In vivo anti-inflammatory activity by air pouch model at 1 mg/kg perorally in rat.; assay type: functional; details: route oral
Method in brief: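 Rat air pouch: sterile air (20 mL) was injected subcutaneously, with 10 mL refills every 2 days. On day 7, 2 mL of 1% lambda-carrageenan in saline was injected into the pouch. Compound was given orally (suspension in 1% CMC/Tween-80, 10 mL/kg) 0.5 h before carrageenan. At 6 h, exudate was collected and centrifuged, and supernatant PGE2 was measured by ELISA.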

[6] = target: T1, Prostaglandin G/H synthase 2 (Homo sapiens); details: Blood; at 10 µM
Rattus norvegicus [7] = experiment: Percentage of [51Cr]- secreted in feces was determined by fecal drug-induced bleeding method in rat at 100 mg/kg, bid for 4 days
Rattus norvegicus [8] = experiment: In vivo inhibition of contralateral paw swelling after oral treatment for 28 days (1 mg/kg od) was determined by adjuvabt arthritis in rat; assay type: functional
Method in brief: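 Lewis rats (140–170 g, 7 weeks) received 0.5 mg Mycobacterium butyricum in light mineral oil intradermally into the right hind foot pad; controls received incomplete adjuvant. Groups of 10 were dosed orally at 1 mg/kg daily for 28 days, starting on the day of injection. Left hind paw volume was measured plethysmographically at the end and expressed as % inhibition versus controls.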

Rattus norvegicus [9] = experiment: In vivo analgesic activity of compound was determined by inflammatory hyperalgesia model at 3 mg/kg perorally in rat; assay type: functional; details: route oral
Method in brief: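 Male Sprague–Dawley rats received 1% carrageenan suspension (0.1 mL) into the right hind foot pad. Three hours later, compound (suspended in 1% Tween-80) was given by gavage. After 30 min, a heat stimulus was applied under the inflamed paw and withdrawal latency (s) recorded. The % inhibition of the stimulus-induced latency decrease was calculated relative to the untreated left paw.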

Rattus norvegicus [10] = experiment: In vivo anti-inflammatory activity of compound was determined by rat carrageenan paw edema at 10 mg/kg perorally; details: po
[11] = target: T1, Prostaglandin G/H synthase 2 (Homo sapiens); experiment: In vitro inhibition of Prostaglandin G/H synthase 2 (COX-2)in human whole blood at 1 uM was determined

Chain of Prostaglandin G/H synthase 1 (P23219 whole entry): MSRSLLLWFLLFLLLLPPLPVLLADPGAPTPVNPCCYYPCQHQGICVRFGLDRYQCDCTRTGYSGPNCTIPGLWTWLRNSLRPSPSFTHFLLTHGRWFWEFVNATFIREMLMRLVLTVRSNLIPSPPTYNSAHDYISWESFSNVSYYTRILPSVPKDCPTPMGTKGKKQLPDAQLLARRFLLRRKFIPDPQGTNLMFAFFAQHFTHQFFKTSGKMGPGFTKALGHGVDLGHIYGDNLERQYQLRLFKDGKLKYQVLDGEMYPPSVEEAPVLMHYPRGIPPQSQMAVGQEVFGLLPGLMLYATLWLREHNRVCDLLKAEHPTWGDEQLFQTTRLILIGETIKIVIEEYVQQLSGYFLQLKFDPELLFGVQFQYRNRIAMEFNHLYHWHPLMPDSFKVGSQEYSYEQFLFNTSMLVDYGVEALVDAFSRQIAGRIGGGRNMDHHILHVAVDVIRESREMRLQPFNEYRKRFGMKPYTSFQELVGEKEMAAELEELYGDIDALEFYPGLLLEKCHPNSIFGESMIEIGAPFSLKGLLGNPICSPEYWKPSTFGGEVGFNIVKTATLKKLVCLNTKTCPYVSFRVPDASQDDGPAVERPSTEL

## CS(=O)(=O)c1ccc(-n2cnc(Cl)c2-c2ccccc2)cc1
[1]
  IC50: > 10 µM
Rattus norvegicus [2]
  inhibition in vivo at 10 mg/kg: 29.2%
[3]
  inhibition: 82.6%
[4]
  half-life: 17 h
Rattus norvegicus [5]
  inhibition in vivo at 1 mg/kg: 83.2%
[6]
  inhibition: 96%

## COc1ccc(-c2c(Cl)ncn2-c2ccc(S(C)(=O)=O)cc2)cc1F
[1]
  IC50: > 10 µM
Rattus norvegicus [2]
  inhibition in vivo at 10 mg/kg: 24.2%
Rattus norvegicus [7]
  Cr secretion: 0.4%
Rattus norvegicus [8]
  Inhibition: 86%
[3]
  inhibition: 79%
[4]
  half-life: 2.2 h
Rattus norvegicus [5]
  inhibition in vivo at 1 mg/kg: 89.5%
Rattus norvegicus [9]
  inhibition in vivo at 3 mg/kg: 80%
[6]
  inhibition: 100%

## Cc1ccc(-c2cc(C(F)(F)F)nn2-c2ccc(S(N)(=O)=O)cc2)cc1 [CELECOXIB]
Rattus norvegicus [2]
  inhibition in vivo at 10 mg/kg: 35.7%
Rattus norvegicus [7]
  Cr secretion: 0.7%
Rattus norvegicus [8]
  Inhibition: 89%
Rattus norvegicus [5]
  inhibition in vivo at 1 mg/kg: 93.4%
Rattus norvegicus [9]
  inhibition in vivo at 3 mg/kg: 86.7%

## COc1cc(-c2c(Cl)ncn2-c2ccc(S(C)(=O)=O)cc2)ccc1F
[1]
  IC50: > 10 µM
Rattus norvegicus [2]
  inhibition in vivo at 10 mg/kg: 25%
[3]
  inhibition: 97.4%
Rattus norvegicus [5]
  inhibition in vivo at 1 mg/kg: 15.1%
Rattus norvegicus [9]
  inhibition in vivo at 3 mg/kg: 20.4%
[6]
  inhibition: 92.6%

## COc1ccc(-c2c(Cl)ncn2-c2ccc(S(N)(=O)=O)cc2)cc1F [CIMICOXIB]
[1]
  IC50: 3.3 µM
Rattus norvegicus [2]
  inhibition in vivo at 10 mg/kg: 31%
Rattus norvegicus [7]
  Cr secretion: 0.9%
Rattus norvegicus [8]
  Inhibition: 93%
[3]
  inhibition: 100%
[4]
  half-life: 2.9 h
Rattus norvegicus [5]
  inhibition in vivo at 1 mg/kg: 98.2%
Rattus norvegicus [9]
  inhibition in vivo at 3 mg/kg: 83.4%
[6]
  inhibition: 100%

## CS(=O)(=O)c1ccc(-n2cnc(Cl)c2-c2ccc(F)cc2)cc1
[1]
  IC50: > 10 µM
Rattus norvegicus [10]
  inhibition in vivo at 10 mg/kg: 41.2%
[3]
  inhibition: 89%
[4]
  half-life: 21 h
Rattus norvegicus [5]
  inhibition in vivo at 1 mg/kg: 98.1%
[6]
  inhibition: 100%

## CCOc1ccc(-c2c(Cl)ncn2-c2ccc(S(N)(=O)=O)cc2)cc1
[1]
  IC50: 2.2 µM
Rattus norvegicus [2]
  inhibition in vivo at 10 mg/kg: 29.2%
Rattus norvegicus [7]
  Cr secretion: 0.5%
Rattus norvegicus [8]
  Inhibition: 97%
[4]
  half-life: 2.2 h
Rattus norvegicus [5]
  inhibition in vivo at 1 mg/kg: 98.9%
Rattus norvegicus [9]
  inhibition in vivo at 3 mg/kg: 82.8%

## NS(=O)(=O)c1ccc(-n2cnc(Cl)c2-c2ccccc2)cc1
[1]
  IC50: 5.1 µM
Rattus norvegicus [2]
  inhibition in vivo at 10 mg/kg: 36.3%
[4]
  half-life: 2.9 h
Rattus norvegicus [5]
  inhibition in vivo at 1 mg/kg: 96.3%
[6]
  inhibition: 59.5%

## Cc1ccc(-c2c(Cl)ncn2-c2ccc(S(C)(=O)=O)cc2)cc1
[1]
  IC50: > 10 µM
Rattus norvegicus [2]
  inhibition in vivo at 10 mg/kg: 21.6%
[3]
  inhibition: 90.5%
[4]
  half-life: 1.7 h
Rattus norvegicus [5]
  inhibition in vivo at 1 mg/kg: 65.5%
[6]
  inhibition: 100%

## NS(=O)(=O)c1ccc(-n2cnc(Cl)c2-c2ccc(F)cc2)cc1
[1]
  IC50: 3.1 µM
Rattus norvegicus [2]
  inhibition in vivo at 10 mg/kg: 38.6%
[4]
  half-life: 17 h
Rattus norvegicus [5]
  inhibition in vivo at 1 mg/kg: 93.2%
[6]
  inhibition: 61.4%

## CCN(CC)c1ccc(-c2c(Cl)ncn2-c2ccc(S(C)(=O)=O)cc2)cc1
[1]
  IC50: > 10 µM
Rattus norvegicus [2]
  inhibition in vivo at 10 mg/kg: 24.2%
[3]
  inhibition: 9.7%
Rattus norvegicus [5]
  inhibition in vivo at 1 mg/kg: 64.1%
Rattus norvegicus [9]
  inhibition in vivo at 3 mg/kg: 64.1%
[6]
  inhibition: 100%

## CS(=O)(=O)c1ccc(-c2cnc(Cl)n2-c2ccc(F)cc2)cc1
[1]
  IC50: > 10 µM
Rattus norvegicus [2]
  inhibition in vivo at 10 mg/kg: 20.4%
[3]
  inhibition: 85.6%
Rattus norvegicus [5]
  inhibition in vivo at 1 mg/kg: 55.2%
[6]
  inhibition: 100%

## CS(=O)(=O)c1ccc(-n2cnc(Cl)c2-c2ccncc2)cc1
[1]
  IC50: > 10 µM
Rattus norvegicus [2]
  inhibition in vivo at 10 mg/kg: 31.7%
[3]
  inhibition: 54.5%
Rattus norvegicus [5]
  inhibition in vivo at 1 mg/kg: 50.2%
Rattus norvegicus [9]
  inhibition in vivo at 3 mg/kg: 69.4%
[6]
  inhibition: 82.4%

## COc1ccc(-c2c(Cl)ncn2-c2ccc(S(C)(=O)=O)cc2)cc1C
[1]
  IC50: > 10 µM
Rattus norvegicus [2]
  inhibition in vivo at 10 mg/kg: 21.4%
[3]
  inhibition: 100%
Rattus norvegicus [5]
  inhibition in vivo at 1 mg/kg: 75.6%
[6]
  inhibition: 100%

## CN(C)c1ccc(-c2c(Cl)ncn2-c2ccc(S(C)(=O)=O)cc2)cc1Cl
[1]
  IC50: 1.9 µM
Rattus norvegicus [2]
  inhibition in vivo at 10 mg/kg: 33.3%
[3]
  inhibition: 64.6%
[4]
  half-life: 1.2 h
Rattus norvegicus [5]
  inhibition in vivo at 1 mg/kg: 43%
Rattus norvegicus [9]
  inhibition in vivo at 3 mg/kg: 63.8%
[6]
  inhibition: 98.9%

## COc1ccc(-c2c(Cl)ncn2-c2ccc(S(C)(=O)=O)cc2)cc1Cl
[1]
  IC50: > 10 µM
Rattus norvegicus [2]
  inhibition in vivo at 10 mg/kg: 31.4%
[3]
  inhibition: 84.1%
[4]
  half-life: 3.6 h
Rattus norvegicus [5]
  inhibition in vivo at 1 mg/kg: 71.1%
Rattus norvegicus [9]
  inhibition in vivo at 3 mg/kg: 66.6%
[6]
  inhibition: 100%

## COc1cc(-c2c(Cl)ncn2-c2ccc(S(N)(=O)=O)cc2)ccc1F
[1]
  IC50: > 1 µM
Rattus norvegicus [2]
  inhibition in vivo at 10 mg/kg: 14.3%
[4]
  half-life: 3.8 h
Rattus norvegicus [5]
  inhibition in vivo at 1 mg/kg: 58.9%
Rattus norvegicus [9]
  inhibition in vivo at 3 mg/kg: 38%
[6]
  inhibition: 79.3%

## CS(=O)(=O)c1ccc(-n2cnc(Cl)c2-c2ccc3c(c2)OCO3)cc1
[1]
  IC50: > 10 µM
Rattus norvegicus [2]
  inhibition in vivo at 10 mg/kg: 30.6%
[3]
  inhibition: 60.5%
[4]
  half-life: 3.5 h
Rattus norvegicus [9]
  inhibition in vivo at 3 mg/kg: 69.9%
[6]
  inhibition: 100%

## CS(=O)(=O)c1ccc(-c2cnc(C#N)n2-c2ccc(F)cc2)cc1
[1]
  IC50: > 10 µM
Rattus norvegicus [2]
  inhibition in vivo at 10 mg/kg: 28.5%
[11]
  inhibition: 74%
Rattus norvegicus [5]
  inhibition in vivo at 1 mg/kg: 79%
[6]
  inhibition: 100%

## COc1ccc2c(c1)c(CC(=O)O)c(C)n2C(=O)c1ccc(Cl)cc1 [INDOMETHACIN]
Rattus norvegicus [2]
  inhibition in vivo at 10 mg/kg: 66.2%
Rattus norvegicus [7]
  Cr secretion: 7.5%
Rattus norvegicus [8]
  Inhibition: 94%

## CS(=O)(=O)c1ccc(C2=C(c3ccccc3)C(=O)OC2)cc1 [ROFECOXIB]
Rattus norvegicus [2]
  inhibition in vivo at 10 mg/kg: 33.3%
Rattus norvegicus [7]
  Cr secretion: 0.6%
Rattus norvegicus [8]
  Inhibition: 87%
[3]
  inhibition: 84.1%
Rattus norvegicus [5]
  inhibition in vivo at 1 mg/kg: 95.3%
Rattus norvegicus [9]
  inhibition in vivo at 3 mg/kg: 83.4%
[6]
  inhibition: 100%

## Cc1ccc(-c2c(Cl)ncn2-c2ccc(S(N)(=O)=O)cc2)cc1
[1]
  IC50: 2.7 µM
Rattus norvegicus [2]
  inhibition in vivo at 10 mg/kg: 32.6%
[3]
  inhibition: 76.1%
[4]
  half-life: 5.2 h
Rattus norvegicus [5]
  inhibition in vivo at 1 mg/kg: 62.3%
[6]
  inhibition: 100%
